Source: ChEMBL document CHEMBL3808334, “Synthesis and in vitro evaluation of novel triazine analogues as anticancer agents and their interaction studies with bovine serum albumin” (Eur J Med Chem, 2016)

What was measured:
Type in all cases: functional
[1] = Growth inhibition of human Caki1 cells assessed as cell growth at 10^-4 M incubated for 48 hrs by sulforhodamine B assay; conditions: CAKI-1, 48 h, read-out: Activity
Method in brief: (§1)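 Cells seeded at 5,000–40,000/well according to doubling time and preincubated 24 h at 37 °C, 5% CO2. Time-zero plates were TCA-fixed. DMSO concentrate was diluted in medium with 50 µg/ml gentamicin to give five concentrations (10-fold or ½ log steps), then exposed 48 h. Cells were TCA-fixed, stained with 0.4% SRB and read at 515 nm. Percent growth was taken against time-zero and control; GI50, TGI and LC50 derived.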

[2] = system: SR; assay: Growth inhibition of human SR cells incubated for 48 hrs by sulforhodamine B assay
Method in brief: (§2)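 Cells were plated at 5,000–40,000 per well according to doubling time and preincubated 24 h at 37 °C in 5% CO2; time-zero plates were then TCA-fixed. Five concentrations (10-fold or ½-log dilutions, DMSO stock) were incubated 48 h. Cells were TCA-fixed, stained with 0.4% SRB and read at 515 nm. GI50 was taken where [(Ti−Tz)/(C−Tz)]×100 = 50.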

[3] = system: NCI-H226; assay: Growth inhibition of human NCI-H226 cells incubated for 48 hrs by sulforhodamine B assay; conditions: NCI-H226, 48 h; method in brief: as §2
[4] = system: Malme-3M; assay: Growth inhibition of human MALME-3M cells incubated for 48 hrs by sulforhodamine B assay; method in brief: as §2
[5] = Growth inhibition of human TK10 cells incubated for 48 hrs by sulforhodamine B assay; conditions: TK-10, 48 h; method in brief: as §2
[6] = Growth inhibition of human PC3 cells incubated for 48 hrs by sulforhodamine B assay; conditions: PC-3, 48 h; method in brief: as §2
[7] = Growth inhibition of human DU145 cells incubated for 48 hrs by sulforhodamine B assay; conditions: DU-145, 48 h; for CC50: read-out: pLC50 (the source's name) (converted); method in brief: as §1
[8] = Growth inhibition of human SKOV3 cells assessed as cell growth at 10^-5 M incubated for 48 hrs by sulforhodamine B assay; conditions: SK-OV-3, 48 h, read-out: Activity
[9] = system: SR; assay: Growth inhibition of human SR cells assessed as cell growth at 10^-7 M incubated for 48 hrs by sulforhodamine B assay; conditions: read-out: Activity
[10] = Growth inhibition of human TK10 cells assessed as cell growth at 10^-5 M incubated for 48 hrs by sulforhodamine B assay; conditions: TK-10, 48 h, read-out: Activity
[11] = Growth inhibition of human COLO205 cells assessed as cell growth at 10^-4 M incubated for 48 hrs by sulforhodamine B assay; conditions: COLO 205, 48 h, read-out: Activity; method in brief: as §1
[12] = Growth inhibition of human SF539 cells assessed as cell growth at 10^-4 M incubated for 48 hrs by sulforhodamine B assay; conditions: SF-539, 48 h, read-out: Activity
[13] = system: MCF7; assay: Growth inhibition of human MCF7 cells assessed as cell growth at 10^-7 M incubated for 48 hrs by sulforhodamine B assay; conditions: MCF7, 48 h, read-out: Activity
[14] = Growth inhibition of human COLO205 cells assessed as cell growth at 10^-6 M incubated for 48 hrs by sulforhodamine B assay; conditions: COLO 205, 48 h, read-out: Activity; method in brief: as §1
[15] = Growth inhibition of human HCT116 cells assessed as cell growth at 10^-6 M incubated for 48 hrs by sulforhodamine B assay; conditions: HCT-116, 48 h, read-out: Activity; method in brief: as §1
[16] = Growth inhibition of human HCC2998 cells assessed as cell growth at 10^-8 M incubated for 48 hrs by sulforhodamine B assay; conditions: HCC 2998, 48 h, read-out: Activity; method in brief: as §1
[17] = system: SK-MEL-5; assay: Growth inhibition of human SK-MEL-5 cells assessed as cell growth at 10^-6 M incubated for 48 hrs by sulforhodamine B assay; conditions: SK-MEL-5, 48 h, read-out: Activity
[18] = Growth inhibition of human OVCAR8 cells assessed as cell growth at 10^-6 M incubated for 48 hrs by sulforhodamine B assay; conditions: OVCAR-8, 48 h, read-out: Activity
[19] = system: MDA-MB-468; assay: Growth inhibition of human MDA-MB-468 cells assessed as cell growth at 10^-6 M incubated for 48 hrs by sulforhodamine B assay; conditions: MDA-MB-468, 48 h, read-out: Activity
[20] = system: A549; assay: Growth inhibition of human A549/ATCC cells assessed as cell growth at 10^-5 M incubated for 48 hrs by sulforhodamine B assay; conditions: A549, 48 h, read-out: Activity
Method in brief: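 Five-dose assay: five concentrations from 10-fold or ½-log serial dilutions. Cells are plated at 5,000–40,000 per well according to doubling time, grown 24 h, then exposed 48 h at 37 °C, 5% CO₂. Fixed with cold 50% TCA (final addition) for 60 min at 4 °C and stained with 0.4% SRB in 1% acetic acid. Bound dye is solubilized in 10 mM Tris base and read at 515 nm. GI₅₀ is where [(Ti−Tz)/(C−Tz)]×100 = 50, with a time-zero plate as Tz.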

[21] = Growth inhibition of human HCT15 cells assessed as cell growth at 10^-5 M incubated for 48 hrs by sulforhodamine B assay; conditions: HCT-15, 48 h, read-out: Activity; method in brief: as §1
[22] = Growth inhibition of human UACC62 cells assessed as cell growth at 10^-5 M incubated for 48 hrs by sulforhodamine B assay; conditions: UACC-62, 48 h, read-out: Activity
[23] = system: EKVX; assay: Growth inhibition of human EKVX cells assessed as cell growth at 10 uM incubated for 48 hrs by sulforhodamine B assay; conditions: read-out: Activity
Method in brief: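 Primary screen at one dose (10 µM) across 60 human cancer cell lines. Readout was growth percent relative to untreated control and time-zero.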

[24] = system: NCI-H226; assay: Growth inhibition of human NCI-H226 cells assessed as cell growth at 10 uM incubated for 48 hrs by sulforhodamine B assay; conditions: NCI-H226, 48 h, read-out: Activity
[25] = Growth inhibition of human renal cancer cells incubated for 48 hrs by sulforhodamine B assay; conditions: Cancer cell lines; for CC50: read-out: LC50 (the source's name)
[26] = read-out: LC50 (the source's name)
[27] = read-out: pLC50 (the source's name) (converted)

SMILES: c1ccc(-c2nc(Nc3ccc(-c4nc5ccccc5[nH]4)cc3)nc(N3CCOCC3)n2)cc1
- growth at 100 µM [1]: -100%
- GI50 ([2]; read-out: GI50): 125 nM
- CC50 [2, 26]: > 100000 nM
- TGI ([2]; read-out: TGI): 555 nM
- GI50 ([2]; read-out: pGI50 (converted)): 126 nM
- CC50 [2, 27]: > 100000 nM
- TGI ([2]; read-out: pTGI (converted)): 550 nM
- GI50 ([3]; read-out: GI50): 2400 nM
- CC50 [3, 26]: 8750 nM
- TGI ([3]; read-out: TGI): 4580 nM
- GI50 ([3]; read-out: pGI50 (converted)): 2400 nM
- CC50 [3, 27]: 8710 nM
- TGI ([3]; read-out: pTGI (converted)): 4570 nM
- GI50 ([4]; read-out: GI50): 2000 nM
- CC50 [4, 26]: 7420 nM
- TGI ([4]; read-out: TGI): 3850 nM
- GI50 ([4]; read-out: pGI50 (converted)): 2000 nM
- CC50 [4, 27]: 7410 nM
- TGI ([4]; read-out: pTGI (converted)): 3890 nM
- GI50 ([5]; read-out: GI50): 2150 nM
- CC50 [5, 26]: 6580 nM
- TGI ([5]; read-out: TGI): 3760 nM
- GI50 ([5]; read-out: pGI50 (converted)): 2140 nM
- CC50 [5, 27]: 6610 nM
- TGI ([5]; read-out: pTGI (converted)): 3800 nM
- GI50 ([6]; read-out: GI50): 1800 nM
- CC50 [6, 26]: 7370 nM
- TGI ([6]; read-out: TGI): 3640 nM
- GI50 ([6]; read-out: pGI50 (converted)): 1820 nM
- CC50 [6, 27]: 7410 nM
- TGI ([6]; read-out: pTGI (converted)): 3630 nM
- LC50 (50% net cell kill) [7]: 5120 nM
- GI50 ([7]; read-out: GI50): 1210 nM
- TGI ([7]; read-out: TGI): 2490 nM
- GI50 ([7]; read-out: pGI50 (converted)): 1200 nM
- CC50 [7]: 5130 nM
- TGI ([7]; read-out: pTGI (converted)): 2510 nM
- growth at 10 µM [8]: -62%
- growth at 0.1 µM [9]: 58%
- growth at 10 µM [10]: -87%
- growth at 100 µM [11]: -74%
- growth at 100 µM [12]: -90%
- growth at 0.1 µM [13]: 92%
- growth at 1 µM [14]: 72%
- growth at 1 µM [15]: 16%
- growth at 0.01 µM [16]: 100%
- growth at 1 µM [17]: 92%
- growth at 1 µM [18]: 89%
- growth at 1 µM [19]: 102%
- growth at 10 µM [20]: -63%
- growth at 10 µM [21]: -58%
- growth at 10 µM [22]: -71%
- growth at 10 µM [23]: -66.9%
- growth at 10 µM [24]: -19.3%
- GI50 [25]: 1200 nM
- TGI [25]: 2720 nM
- CC50 [25]: 6270 nM

SMILES: Clc1ccc(-c2nc(Nc3ccc(-c4nc5ccccc5[nH]4)cc3)nc(N3CCOCC3)n2)cc1
- growth at 100 µM [1]: -68%
- GI50 ([2]; read-out: GI50): 31 nM
- CC50 [2, 26]: > 100000 nM
- GI50 ([2]; read-out: pGI50 (converted)): 30.9 nM
- CC50 [2, 27]: > 100000 nM
- GI50 ([3]; read-out: GI50): 2110 nM
- TGI ([3]; read-out: TGI): 4440 nM
- GI50 ([3]; read-out: pGI50 (converted)): 2090 nM
- TGI ([3]; read-out: pTGI (converted)): 4470 nM
- GI50 ([4]; read-out: GI50): 2100 nM
- TGI ([4]; read-out: TGI): 3860 nM
- GI50 ([4]; read-out: pGI50 (converted)): 2090 nM
- TGI ([4]; read-out: pTGI (converted)): 3890 nM
- GI50 ([5]; read-out: GI50): 1960 nM
- CC50 [5, 26]: 5970 nM
- TGI ([5]; read-out: TGI): 3420 nM
- GI50 ([5]; read-out: pGI50 (converted)): 1950 nM
- CC50 [5, 27]: 6030 nM
- TGI ([5]; read-out: pTGI (converted)): 3390 nM
- GI50 ([6]; read-out: GI50): 376 nM
- TGI ([6]; read-out: TGI): 1330 nM
- GI50 ([6]; read-out: pGI50 (converted)): 380 nM
- TGI ([6]; read-out: pTGI (converted)): 1320 nM
- LC50 (50% net cell kill) [7]: 4330 nM
- GI50 ([7]; read-out: GI50): 452 nM
- TGI ([7]; read-out: TGI): 1640 nM
- GI50 ([7]; read-out: pGI50 (converted)): 447 nM
- CC50 [7]: 4370 nM
- TGI ([7]; read-out: pTGI (converted)): 1660 nM
- growth at 10 µM [8]: -96%
- growth at 0.1 µM [9]: -5%
- growth at 10 µM [10]: -96%
- growth at 100 µM [11]: -44%
- growth at 100 µM [12]: -38%
- growth at 0.1 µM [13]: 86%
- growth at 1 µM [14]: 2%
- growth at 1 µM [15]: -80%
- growth at 0.01 µM [16]: 94%
- growth at 1 µM [17]: 93%
- growth at 1 µM [18]: 57%
- growth at 1 µM [19]: 25%
- growth at 10 µM [20]: -81%
- growth at 10 µM [21]: -76%
- growth at 10 µM [22]: -77%
- growth at 10 µM [23]: -91.3%
- growth at 10 µM [24]: -64.5%
- GI50 [25]: 1110 nM
- TGI [25]: 2250 nM
- CC50 [25]: 5600 nM
